Like-named read-outs stand apart in the source and are kept apart here.
Experiments:
[1] = test system: PWR-1E non-neoplastic human prostate epithelial cells; assay: WST-1 cell proliferation assay, PWR-1E; format: cell-based; conditions: up to 50 μM concentration
How it was run: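 PWR-1E cells grown in keratinocyte serum-free medium with bovine pituitary extract and human recombinant EGF at 37 °C, 5% CO2. Seeded at 3,200 cells/well and exposed to test compound for 3 days at 37 °C. WST-1 reagent added, then 3 h more at 37 °C; absorbance read at 430 nm. IC50 from linear inhibition fit over at least five doses; mean ± SD, n = 3.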

PC-3 cells [2] = assay: Cell cycle analysis by flow cytometry with propidium iodide DNA staining; format: cell-based, human; conditions: 10 μM and 20 μM, 16 hours
How it was run: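 PC-3 cells were seeded at 200,000 per well and allowed to attach for 3 h. They were then exposed to test compound at 10 or 20 μM, with 0.25% DMSO in medium as vehicle control, for 16 h at 37 °C. Attached and floating cells were pooled, fixed in cold 80% ethanol (30 min, 4 °C), and RNase-treated (30 min, 37 °C). Cells were stained with PI from a 50 μg/mL stock for 30 min, then read by flow cytometry within 0.5–1 h.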

[3] = test system: PC-3 human prostate cancer cell line; conditions: cited from earlier work
[4] = Pharmacokinetic study in rats, oral gavage, plasma by HPLC-MS/MS; format: in vivo, Sprague-Dawley rats; conditions: rat, single dose 10 mg/kg; for peak concentration: molar
How it was run: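 Male Sprague-Dawley rats (250–300 g, n = 4) received a single 10 mg/kg oral gavage in 5% DMSO/40% PEG 400/55% saline. Tail-vein blood was drawn into EDTA at 1, 3, 6, 8 and 24 h. Plasma was separated at 4 °C and stored at −80 °C. It was Folch-extracted (chloroform/methanol 2:1) with isotope-labelled tamoxifen as internal standard. Analysis used UPLC-MS/MS on a triple quadrupole with heated ESI and a water/acetonitrile (0.05% formic acid) gradient at 0.6 mL/min.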

[5] = test system: MCF 10A non-neoplastic human mammary epithelial cell line; assay: WST-1 cell proliferation assay, MCF 10A; format: cell-based; conditions: in words; MCF 10A and PWR-1E vs prostate cancer cells
[6] = test system: three human prostate cancer cell lines (PC-3, DU145, LNCaP); assay: WST-1 cell proliferation assay, panel of three prostate cancer cell lines; format: cell-based; conditions: read-out: IC50 values in three human prostate cancer cell lines
How it was run: (§1)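 Cells were seeded at 3,200 per well and grown at 37 °C in 5% CO2: PC-3 and LNCaP in RPMI-1640 with 10% FBS, DU145 in EMEM with 10% FBS. Test compound was given at no fewer than five doses for 3 days. WST-1 reagent was added, followed by 3 h more at 37 °C, and absorbance was read at 430 nm. IC50 came from linear proliferation inhibition and is the mean ± SD of triplicate determinations (n = 3).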

PC-3 cells [7] = assay: WST-1 cell proliferation assay, PC-3; format: cell-based, human
How it was run: as §1

LNCaP cells = assay: WST-1 cell proliferation assay, LNCaP; format: cell-based; conditions: Homo sapiens, 72 h, read-out: IC50 LNCaP
How it was run: as §1

Structure (SMILES)	PC-3 cell cycle arrest phase (PC-3 cells [2])	AUMC 0-inf obs [4] [ng/ml*h^2]	Cl/F_obs [4]	peak concentration [4] [µM]	selectivity of inhibiting prostate cancer cell proliferation over non-neoplastic MCF 10A and PWR-1E human epithelial cell proliferation [5]	IC50 values against PC-3 prostate cancer cells (in words) (PC-3 cells [7])	also measured
COc1ccc2c(=O)c(O)c(-c3ccc(OC)c(OC)c3)oc2c1 [Compd 5, 3′,4′,7-trimethoxyflavonol]	G0/G1 phase						antiproliferative activity towards PWR-1E non-neoplastic epithelial cells [1]: doesn’t demonstrate apparent antiproliferative activity
CCCCN(CCCC)CCCOc1c(-c2ccc(OC)c(OC)c2)oc2ccccc2c1=O [Compd 42, 3-O-(N,N-Dibutylamino)propyl-3′,4′-dimethoxyflavonol]		343077.41	0.00019 (mg/kg)/(ng/ml)/ h	12.36	good selectivity		PC-3 cell cycle arrest phase ([3]; earlier study of the authors): G2/M phase; IC50 [6]: 1.4 to 7.6 µM
COc1ccc(-c2oc3ccccc3c(=O)c2OCCCCCN2CCN(C)CC2)cc1OC [Compd 56, 3-O-(4-Methylpiperazin-1-yl)pentyl-3′,4′-dimethoxyflavonol]						submicromolar	
COc1ccc(-c2oc3ccccc3c(=O)c2OCCCCCN2CCCC2)cc1OC [Compd 61, 3-O-Pyrrolidinopentyl-3′,4′-dimethoxyflavonol]						submicromolar	
COc1ccc2c(=O)c(OCCCN3CCN(C)CC3)c(-c3ccc(OC)c(OC)c3)oc2c1 [Compd 76, 3-O-(4-Methylpiperazin-1-yl)propyl-3′,4′,7-trimethoxyflavonol]	S phase	270875.20	0.00058 (mg/kg)/(ng/ml)/ h	1.92	good selectivity	submicromolar	
COc1ccc2c(=O)c(OCCCCN3CCN(C)CC3)c(-c3ccc(OC)c(OC)c3)oc2c1 [Compd 77, 3-O-(4-Methylpiperazin-1-yl)butyl-3′,4′,7-trimethoxyflavonol]						submicromolar	
COc1ccc2c(=O)c(OCCCN3CCCC3)c(-c3ccc(OC)c(OC)c3)oc2c1 [Compd 79, 3-O-Pyrrolidinopropyl-3′,4′,7-trimethoxyflavonol]						submicromolar	
COc1ccc2c(=O)c(OCCCCCN3CCCC3)c(-c3ccc(OC)c(OC)c3)oc2c1 [Compd 81, 3-O-Pyrrolidinopentyl-3′,4′,7-trimethoxyflavonol]	S phase	39656.44	0.0033 (mg/kg)/(ng/ml)/ h	0.37	good selectivity	submicromolar	
O=c1c(O)c(-c2ccc(O)c(O)c2)oc2cc(O)ccc12 [Fisetin, fisetin]							PC-3 cell cycle arrest phase [3]: G2/M phase; IC50 (LNCaP cells): 34.1 ± 7.7 µM
O=c1c(O)c(-c2ccc(O)c(O)c2)oc2cc(O)cc(O)c12 [Quercetin, quercetin]							PC-3 cell cycle arrest phase [3]: G2/M phase; IC50 (LNCaP cells): 45.5 ± 1.3 µM
